Source: ChEMBL document CHEMBL1137085, “Recognition of privileged structures by G-protein coupled receptors” (J Med Chem, 2004)
One block for each compound: values may come before it.

Legend:
Melanocortin receptor 4 [1] = target: T1, Melanocortin receptor 4 (Homo sapiens, UniProt P32245); assay: Inhibition against human melanocortin-4 (MC4) receptor; No binding detected
Outline: (§1)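 BHK570 cells stably transfected with MC4 cDNA, with clones selected in G418/MTX medium. Membranes were homogenised in 20 mM Hepes pH 7.1, 5 mM MgCl2 and bacitracin. 10 μg membranes were incubated with 80 pM 125-labelled NDP-α-MSH and varying test concentrations in 25 mM HEPES pH 7.0 buffer (CaCl2, MgSO4, EGTA, tween 20, 0.1% HSA) for 2 h at 25 °C. Samples were filtered and washed with ice-cold saline, then counted; IC50 was determined.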

[2] = target: T2, Type-1 angiotensin II receptor (Homo sapiens, UniProt P30556); assay: Inhibition against human angiotensin II receptor, type 1 (AG2-R)
T2 sequence (P30556 whole entry): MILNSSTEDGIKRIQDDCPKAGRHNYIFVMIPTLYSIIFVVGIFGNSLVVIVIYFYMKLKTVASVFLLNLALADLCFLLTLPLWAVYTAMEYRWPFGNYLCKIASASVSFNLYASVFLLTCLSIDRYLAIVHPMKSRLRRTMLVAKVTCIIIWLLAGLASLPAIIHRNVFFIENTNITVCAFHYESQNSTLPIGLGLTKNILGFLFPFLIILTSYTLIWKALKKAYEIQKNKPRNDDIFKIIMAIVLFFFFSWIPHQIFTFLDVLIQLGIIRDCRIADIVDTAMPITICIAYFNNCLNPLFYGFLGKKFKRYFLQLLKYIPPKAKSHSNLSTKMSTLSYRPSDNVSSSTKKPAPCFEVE
Outline: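 Competition binding assay with saralasin as tracer, run externally by a contract lab following a published method. IC50 values were derived from tracer displacement.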

[3] = target: Growth hormone secretagogue receptor type 1 (Sus scrofa, UniProt Q95254); assay: Inhibition against pig growth hormone secretagogue (GHS) receptor
[4] = target: T3, Growth hormone secretagogue receptor type 1 (Homo sapiens, UniProt Q92847); assay: Inhibition against human growth hormone secretagogue (GHS) receptor
Outline: (§2)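 Competition binding assay with ghrelin as tracer, run as previously described. IC50 values were derived from tracer displacement.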

Melanocortin receptor 4 [5] = target: T1, Melanocortin receptor 4; assay: Inhibition against human melanocortin-4 (MC4) receptor; outline: as §1
[6] = target: T3, Growth hormone secretagogue receptor type 1; assay: Inhibition against human growth hormone secretagogue (GHS) receptor; No binding detected; outline: as §2
[7] = target: 5-hydroxytryptamine receptor 6 (Homo sapiens, UniProt P50406); assay: Inhibition against human 5-hydroxytryptamine 6 receptor
Chain of 5-hydroxytryptamine receptor 6 (P50406 whole entry): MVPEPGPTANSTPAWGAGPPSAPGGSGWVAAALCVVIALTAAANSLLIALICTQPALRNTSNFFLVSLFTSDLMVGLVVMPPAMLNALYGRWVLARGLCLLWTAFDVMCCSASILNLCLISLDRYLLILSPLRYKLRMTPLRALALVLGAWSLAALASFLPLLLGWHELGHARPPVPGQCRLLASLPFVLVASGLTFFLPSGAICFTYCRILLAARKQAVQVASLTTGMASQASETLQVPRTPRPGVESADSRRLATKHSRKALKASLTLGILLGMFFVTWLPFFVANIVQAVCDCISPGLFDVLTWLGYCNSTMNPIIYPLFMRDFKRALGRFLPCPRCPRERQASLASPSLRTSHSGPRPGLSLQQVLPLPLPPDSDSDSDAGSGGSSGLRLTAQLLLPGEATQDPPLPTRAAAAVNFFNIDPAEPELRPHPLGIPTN

T1 sequence (P32245 whole entry): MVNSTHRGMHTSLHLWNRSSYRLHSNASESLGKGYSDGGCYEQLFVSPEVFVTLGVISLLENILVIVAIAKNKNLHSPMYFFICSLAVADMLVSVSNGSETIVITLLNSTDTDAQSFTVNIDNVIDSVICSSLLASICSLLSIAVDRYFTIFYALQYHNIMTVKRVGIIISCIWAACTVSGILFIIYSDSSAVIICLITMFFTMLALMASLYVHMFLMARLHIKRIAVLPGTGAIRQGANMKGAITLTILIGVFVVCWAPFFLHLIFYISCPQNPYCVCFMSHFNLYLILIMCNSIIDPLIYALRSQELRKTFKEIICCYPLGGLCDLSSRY
T3 sequence (Q92847 whole entry): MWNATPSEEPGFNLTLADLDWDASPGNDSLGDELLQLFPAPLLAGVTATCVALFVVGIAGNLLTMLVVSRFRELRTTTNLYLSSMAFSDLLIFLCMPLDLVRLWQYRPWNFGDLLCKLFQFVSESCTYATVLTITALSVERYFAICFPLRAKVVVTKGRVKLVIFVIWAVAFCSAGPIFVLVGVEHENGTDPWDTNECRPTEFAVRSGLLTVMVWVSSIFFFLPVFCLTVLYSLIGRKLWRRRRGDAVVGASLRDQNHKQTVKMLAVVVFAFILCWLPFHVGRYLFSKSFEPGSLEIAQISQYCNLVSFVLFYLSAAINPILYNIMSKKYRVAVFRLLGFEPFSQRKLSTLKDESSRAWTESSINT
Chain of Growth hormone secretagogue receptor type 1 (Sus scrofa, UniProt Q95254) (Q95254 whole entry): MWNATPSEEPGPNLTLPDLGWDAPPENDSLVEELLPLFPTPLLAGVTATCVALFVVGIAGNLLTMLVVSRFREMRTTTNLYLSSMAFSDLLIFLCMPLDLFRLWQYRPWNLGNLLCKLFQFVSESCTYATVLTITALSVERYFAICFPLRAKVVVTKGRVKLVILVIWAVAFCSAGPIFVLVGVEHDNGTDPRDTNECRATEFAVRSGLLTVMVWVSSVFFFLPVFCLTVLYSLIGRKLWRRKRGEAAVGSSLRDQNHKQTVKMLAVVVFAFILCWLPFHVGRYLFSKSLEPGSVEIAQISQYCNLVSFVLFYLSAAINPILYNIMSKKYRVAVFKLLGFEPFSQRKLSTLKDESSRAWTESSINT

IC50 [2]: 3600 nM
IC50 [3]: 63 nM
IC50 [4]: 2800 nM
SMILES: CC(C)(N)CC(=O)N[C@@H]1CCc2ccccc2N(Cc2ccc(-c3ccccc3-c3nnn[nH]3)cc2)C1=O

IC50 [6]: Not Active
SMILES: CCCCc1nc(Cl)c(CO)n1Cc1ccc(-c2ccccc2-c2nnn[nH]2)cc1 [LOSARTAN]

More lines, now with the values behind:

SMILES: CC(C)(N)C(=O)N[C@H](COCc1ccccc1)C(=O)N1CCC2(CC1)CN(S(C)(=O)=O)c1ccccc12 [IBUTAMOREN]
IC50 (Melanocortin receptor 4 [1]): Not Active

SMILES: Cc1ccc2[nH]c(-c3ccc(Br)cc3)c(CCCCCNC3CCCCC3)c2c1
IC50 (Melanocortin receptor 4 [5]): 612 nM

SMILES: CN(C)CCCc1c(-c2cccc(Br)c2)[nH]c2ccccc12
IC50 [7]: 0.7 nM

SMILES: CS(=O)(=O)N1CC2(CCN(C(=O)[C@@H](Cc3ccc(Cl)cc3)NC(=O)C3Cc4ccccc4CN3)CC2)c2ccccc21 (some centres undefined)
IC50 [4]: 190 nM
IC50 (Melanocortin receptor 4 [5]): 100 nM
